Experimental data as given in ChEMBL document CHEMBL1914423, “New imidazo[2,1-b]thiazole derivatives: synthesis, in vitro anticancer evaluation, and in silico studies” (Eur J Med Chem, 2011).

What was measured:
[1] = Antiproliferative activity against human A375P cells after 48 hrs by MTT assay; format: functional, cell-based
Method in brief: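 A375P cells in DMEM with 10% FBS at 37 °C, 5% CO2. Seeded at 5×10³ cells/well, held 24 h, then treated with 12-point 3-fold serial dilutions for 48 h. Viability by MTT reduction. IC50 values are means of triplicate experiments.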

[2] = test system: HL-60(TB); assay: Anticancer activity against human HL-60(TB) cells assessed as cell growth at 10^-5 M after 48 hrs by SRB assay; format: functional; settings: HL-60, 48 h, read-out: Activity
Method in brief: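 NCI-60 single-dose screen. Cells in RPMI 1640 with 5% FBS and 2 mM L-glutamine were plated at 5000–40,000 cells/well and preincubated 24 h at 37 °C before one compound concentration. Time-zero plates were TCA-fixed at drug addition. For suspension cells, settled cells were fixed with cold TCA, then SRB-stained and read at 515 nm. Percent growth was calculated from time-zero, control and treated absorbances.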

[3] = test system: SR; assay: Anticancer activity against human SR cells assessed as cell growth at 10^-5 M after 48 hrs by SRB assay; format: functional; settings: read-out: Activity
Method in brief: (§1)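 NCI-60 single-dose screen: cells in RPMI 1640 with 5% FBS and 2 mM L-glutamine, plated at 5000–40,000 cells/well by doubling time, and preincubated 24 h at 37 °C. Compound given at one concentration from DMSO stock. Cells TCA-fixed and SRB-stained, absorbance at 515 nm. Percent growth relative to time-zero and untreated controls; inhibition % = 100 − growth %.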

[4] = test system: A549; assay: Anticancer activity against human A549 cells assessed as cell growth at 10^-5 M after 48 hrs by SRB assay; format: functional; settings: A549, 48 h, read-out: Activity
Method in brief: (§2)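 NCI-60 single-dose screen at one concentration. Cells grown in RPMI 1640 with 5% FBS and 2 mM L-glutamine, plated at 5000–40,000 cells/well, and pre-incubated 24 h at 37 °C in 5% CO2 before DMSO-dissolved drug was added. Cells fixed with TCA, SRB-stained, absorbance read at 515 nm. Percent growth calculated against time-zero and untreated control plates.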

[5] = test system: EKVX; assay: Anticancer activity against human EKVX cells assessed as cell growth at 10^-5 M after 48 hrs by SRB assay; format: functional; settings: read-out: Activity; method in brief: as §2
[6] = test system: HOP-62; assay: Anticancer activity against human HOP62 cells assessed as cell growth at 10^-5 M after 48 hrs by SRB assay; format: functional; settings: HOP-62, 48 h, read-out: Activity; method in brief: as §2
[7] = test system: COLO 205; assay: Anticancer activity against human COLO205 cells assessed as cell growth at 10^-5 M after 48 hrs by SRB assay; format: functional; settings: COLO 205, 48 h, read-out: Activity; method in brief: as §2
[8] = test system: HCC 2998; assay: Anticancer activity against human HCC2998 cells assessed as cell growth at 10^-5 M after 48 hrs by SRB assay; format: functional; settings: HCC 2998, 48 h, read-out: Activity; method in brief: as §2
[9] = test system: HT-29; assay: Anticancer activity against human HT-29 cells assessed as cell growth at 10^-5 M after 48 hrs by SRB assay; format: functional; settings: HT-29, 48 h, read-out: Activity; method in brief: as §2
[10] = test system: SW-620; assay: Anticancer activity against human SW620 cells assessed as cell growth at 10^-5 M after 48 hrs by SRB assay; format: functional; settings: SW-620, 48 h, read-out: Activity; method in brief: as §1
[11] = test system: SF-268; assay: Anticancer activity against human SF268 cells assessed as cell growth at 10^-5 M after 48 hrs by SRB assay; format: functional; settings: SF-268, 48 h, read-out: Activity
[12] = test system: SF-539; assay: Anticancer activity against human SF539 cells assessed as cell growth at 10^-5 M after 48 hrs by SRB assay; format: functional; settings: SF-539, 48 h, read-out: Activity
[13] = test system: SNB-19; assay: Anticancer activity against human SNB19 cells assessed as cell growth at 10^-5 M after 48 hrs by SRB assay; format: functional; settings: SNB-19, 48 h, read-out: Activity
[14] = test system: SNB-75; assay: Anticancer activity against human SNB75 cells assessed as cell growth at 10^-5 M after 48 hrs by SRB assay; format: functional; settings: SNB-75, 48 h, read-out: Activity; method in brief: as §1
[15] = test system: LOX IMVI; assay: Anticancer activity against human LOXIMVI cells assessed as cell growth at 10^-5 M after 48 hrs by SRB assay; format: functional; settings: read-out: Activity; method in brief: as §2
[16] = test system: MDA-MB-435; assay: Anticancer activity against human MDA-MB-435 cells assessed as cell growth at 10^-5 M after 48 hrs by SRB assay; format: functional; settings: MDA-MB-435, 48 h, read-out: Activity
[17] = test system: SK-MEL-2; assay: Anticancer activity against human SK-MEL-2 cells assessed as cell growth at 10^-5 M after 48 hrs by SRB assay; format: functional; settings: SK-MEL-2, 48 h, read-out: Activity
[18] = test system: UACC-257; assay: Anticancer activity against human UACC257 cells assessed as cell growth at 10^-5 M after 48 hrs by SRB assay; format: functional; settings: UACC-257, 48 h, read-out: Activity; method in brief: as §1
[19] = test system: UACC-62; assay: Anticancer activity against human UACC62 cells assessed as cell growth at 10^-5 M after 48 hrs by SRB assay; format: functional; settings: UACC-62, 48 h, read-out: Activity; method in brief: as §1
[20] = test system: OVCAR-4; assay: Anticancer activity against human OVCAR4 cells assessed as cell growth at 10^-5 M after 48 hrs by SRB assay; format: functional; settings: OVCAR-4, 48 h, read-out: Activity
[21] = test system: OVCAR-5; assay: Anticancer activity against human OVCAR5 cells assessed as cell growth at 10^-5 M after 48 hrs by SRB assay; format: functional; settings: OVCAR-5, 48 h, read-out: Activity
[22] = test system: NCI/ADR-RES; assay: Anticancer activity against human NCI/ADR-RES cells assessed as cell growth at 10^-5 M after 48 hrs by SRB assay; format: functional; settings: read-out: Activity
[23] = test system: A498; assay: Anticancer activity against human A498 cells assessed as cell growth at 10^-5 M after 48 hrs by SRB assay; format: functional; settings: A498, 48 h, read-out: Activity; method in brief: as §2
[24] = test system: CAKI-1; assay: Anticancer activity against human Caki1 cells assessed as cell growth at 10^-5 M after 48 hrs by SRB assay; format: functional; settings: CAKI-1, 48 h, read-out: Activity; method in brief: as §2
[25] = test system: RXF 393; assay: Anticancer activity against human RXF393 cells assessed as cell growth at 10^-5 M after 48 hrs by SRB assay; format: functional; settings: RXF 393, 48 h, read-out: Activity
[26] = test system: DU-145; assay: Anticancer activity against human DU145 cells assessed as cell growth at 10^-5 M after 48 hrs by SRB assay; format: functional; settings: DU-145, 48 h, read-out: Activity; method in brief: as §2
[27] = test system: BT-549; assay: Anticancer activity against human BT549 cells assessed as cell growth at 10^-5 M after 48 hrs by SRB assay; format: functional; settings: BT-549, 48 h, read-out: Activity; method in brief: as §2

| SMILES | IC50 [1] | growth at 10 µM [2] | growth at 10 µM [3] | growth at 10 µM [4] | growth at 10 µM [5] | growth at 10 µM [6] | growth at 10 µM [7] | growth at 10 µM [8] | growth at 10 µM [9] | growth at 10 µM [10] | growth at 10 µM [11] | growth at 10 µM [12] | growth at 10 µM [13] | growth at 10 µM [14] | growth at 10 µM [15] | growth at 10 µM [16] | growth at 10 µM [17] | growth at 10 µM [18] | growth at 10 µM [19] | growth at 10 µM [20] | also measured |
| --- | --- | --- | --- | --- | --- | --- | --- | --- | --- | --- | --- | --- | --- | --- | --- | --- | --- | --- | --- | --- | --- |
| O=C(NCCNc1nccc(-c2c(-c3cccc(O)c3)nc3sccn23)n1)c1cc(C(F)(F)F)cc(C(F)(F)F)c1 | > 10 µM | 123% | 98.2% | 92.5% | 103% | 118% | 59.8% | 129% | 63.1% | 117% | 105% | 113% | 123% | 87.7% | 90.7% | 59.2% | 101% | 66.5% | 27.5% | 129% | growth at 10 µM [21]: 104%; growth at 10 µM [22]: 108%; growth at 10 µM [23]: 112%; growth at 10 µM [24]: 96.8%; growth at 10 µM [25]: 107%; growth at 10 µM [26]: 114%; growth at 10 µM [27]: 108% |
| O=C(NCCNc1nccc(-c2c(-c3cccc(O)c3)nc3sccn23)n1)c1cccc(C(F)(F)F)c1 | 2.1 µM | 95.5% | 97% | 71.3% | 91.6% | 114% | 71.1% | 117% | 81.1% | 107% | 86.7% | 100% | 116% | 73.8% | 53.4% | 21.7% | 62.1% | 14.3% | 3.21% | 117% | growth at 10 µM [21]: 113%; growth at 10 µM [22]: 98.3%; growth at 10 µM [23]: 84.5%; growth at 10 µM [24]: 75.6%; growth at 10 µM [25]: 79.9%; growth at 10 µM [26]: 91.4%; growth at 10 µM [27]: 88% |
| COc1cccc(-c2nc3sccn3c2-c2ccnc(NCCNC(=O)c3cc(C(F)(F)F)cc(C(F)(F)F)c3)n2)c1 | > 10 µM | 131% | 78.1% | 81.2% | 84.4% | 109% | 93.4% | 90.2% | 69.8% | 119% | 82.5% | 88.3% | 99.2% | 75.8% | 92.5% | 83.9% | 81.8% | 99.6% | 70.3% | 103% | growth at 10 µM [21]: 101%; growth at 10 µM [22]: 72.7%; growth at 10 µM [23]: 95.6%; growth at 10 µM [24]: 85.9%; growth at 10 µM [25]: 51.2%; growth at 10 µM [26]: 94.4%; growth at 10 µM [27]: 86.2% |
